Experimental findings from ChEMBL document CHEMBL1781931, “Anacardic acid derivatives as inhibitors of glyceraldehyde-3-phosphate dehydrogenase from Trypanosoma cruzi” (Bioorg Med Chem, 2008) are described below.

Calls of active or inactive are those of the source. The calls are words filed in the database; no cut-off is given here. Where only a bound is given, the exact number is not on record here.

For assay [1], the target named is T1, Glyceraldehyde-3-phosphate dehydrogenase, glycosomal (Trypanosoma cruzi, UniProt P22513). Briefly: Inhibition of Trypanosoma cruzi recombinant glycosomal GAPDH expressed in Escherichia coli using GAPDH and D-glyceraldehyde-3-phosphate. The procedure, abridged:
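Recombinant T. cruzi GAPDH (20 nM; E. coli-expressed, purified by hydrophobic then cation-exchange chromatography) assayed at 25 °C in triplicate. Buffer: 100 mM triethanolamine-HCl pH 7.5, 1 mM EDTA, 1 mM 2-mercaptoethanol, 30 mM arsenate, 400 µM NAD+, 300 µM G-3-P. NADH formation read at 340 nm for 8 min. Initial rates give % inhibition; IC50 from ≥5 inhibitor concentrations by nonlinear regression.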

Assay [2] deals with T1, Glyceraldehyde-3-phosphate dehydrogenase, glycosomal. Briefly: Non-competitive inhibition of Trypanosoma cruzi recombinant glycosomal GAPDH expressed in Escherichia coli assessed as dissociation constant for binary enzyme-inhibitor complex using NAD+ substrate by Lineweaver-Burk plot method. The procedure, abridged:
(§1)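 Inhibition type and Ki/αKi were determined against each substrate (G-3-P or NAD+), varying that substrate at 3 or 4 inhibitor concentrations. Conditions were otherwise those of the 340 nm NADH assay: 20 nM recombinant GAPDH, pH 7.5 triethanolamine buffer, 25 °C. Double-reciprocal plots were used, with parameters fitted in an enzyme-kinetics module. Means are of ≥3 experiments.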

Assay [3] has the same target. Briefly: Non-competitive inhibition of Trypanosoma cruzi recombinant glycosomal GAPDH expressed in Escherichia coli assessed as dissociation constant for ternary enzyme-substrate-inhibitor complex using NAD+ substrate by Lineweaver-Burk plot method. An outline of the steps: as §1
Assay [4] has the same target. Briefly: Non-competitive inhibition of Trypanosoma cruzi recombinant glycosomal GAPDH expressed in Escherichia coli assessed as dissociation constant for binary enzyme-inhibitor complex using D-glyceraldehyde-3-phosphate substrate by Lineweaver-Burk plot method. The procedure, abridged:
as §1

Assay [5] has the same target. Briefly: Non-competitive inhibition of Trypanosoma cruzi recombinant glycosomal GAPDH expressed in Escherichia coli assessed as dissociation constant for ternary enzyme-substrate-inhibitor complex using D-glyceraldehyde-3-phosphate substrate by Lineweaver-Burk plot method. The procedure, abridged:
as §1

Assay [6] addresses Glyceraldehyde-3-phosphate dehydrogenase, glycosomal (Trypanosoma cruzi) (UniProt P22513). Briefly: Inhibition of Trypanosoma cruzi recombinant glycosomal GAPDH expressed in Escherichia coli using GAPDH and D-glyceraldehyde-3-phosphate in presence of 0.01% Triton X-100. The procedure, abridged: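 Assay as for the standard GAPDH rate measurement: 20 nM recombinant enzyme, triethanolamine-HCl pH 7.5 with EDTA, 2-mercaptoethanol, arsenate, 400 µM NAD+ and 300 µM G-3-P, 25 °C, NADH followed at 340 nm. Triton X-100 was added to 0.01% final, from a freshly made 1% (v/v) stock in triethanolamine buffer, to test for nonspecific inhibition.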

T1 sequence (P22513 whole entry): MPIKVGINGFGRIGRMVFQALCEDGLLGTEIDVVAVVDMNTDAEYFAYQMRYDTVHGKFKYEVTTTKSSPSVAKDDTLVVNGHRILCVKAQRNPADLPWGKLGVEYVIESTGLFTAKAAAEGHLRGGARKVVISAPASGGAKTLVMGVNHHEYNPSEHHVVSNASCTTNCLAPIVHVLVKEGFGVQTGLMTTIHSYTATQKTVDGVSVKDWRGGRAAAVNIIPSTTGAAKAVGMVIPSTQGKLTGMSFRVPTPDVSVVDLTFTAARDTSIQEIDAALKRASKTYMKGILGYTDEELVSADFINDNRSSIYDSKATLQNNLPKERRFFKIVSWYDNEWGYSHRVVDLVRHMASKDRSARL
Chain of Glyceraldehyde-3-phosphate dehydrogenase, glycosomal (Trypanosoma cruzi) (P22513 whole entry): as above

With `O=C(O)c1c(O)cccc1CCCCCCCCCCO`, the IC50 in assay [1] is 240 µM. On the same count and under the same terms, for `O=C(O)c1c(O)cccc1CCCCCCCCO` the value was over 250 µM; for `CCCCCCCCCc1cccc(O)c1C(=O)O`, 200 µM. On the same count and under the same terms, under `CCOC(=O)c1c(CCCCCCCCCCOC2CCCCO2)cccc1OC` (configuration not stated) stands over 250 µM. The same measure, in the same setting: under `CCCCCCCCCCCCc1cccc(OC)c1C(=O)OCC` stands over 250 µM. Take `CCOC(=O)c1c(O)cccc1CCCCCCO`: the IC50 in assay [1] is over 250 µM.

Regarding `CCCCCCCC=Cc1cccc(OC)c1C(=O)OCC` (mixture of isomers), the IC50 in assay [1] is over 300 µM. Turning to `CCCCCCCCCCCCc1cccc(O)c1C(=O)O`, the Ki amounted to 5 µM in assay [2], 43 µM in assay [3], 4 µM in assay [4] and 38 µM in assay [5]. Moreover, in assay [1], the IC50 was 55 µM. Besides, the inhibition result in assay [6] was “Active”.

Regarding `CCOC(=O)c1c(CCCCCCOC2CCCCO2)cccc1OC` (configuration not stated), in assay [1], the IC50 was over 250 µM. Turning to `CCOC(=O)c1c(C=CCCCCOC2CCCCO2)cccc1OC` (mixture of isomers), the IC50 in assay [1] was over 300 µM. On to `O=C(O)c1c(O)cccc1CCCCCCO`, for which the IC50 in assay [1] is over 250 µM.

Regarding `CCOC(=O)c1c(C=CCCCCCCOC2CCCCO2)cccc1OC` (mixture of isomers), the 50% inhibitory concentration (IC50) in assay [1] was over 300 µM. Turning to `CCOC(=O)c1c(C=CCCCCCCCCOC2CCCCO2)cccc1OC` (mixture of isomers), the IC50 in assay [1] was over 300 µM. The same measure, in the same setting: for `CCCCCCCCCCC=Cc1cccc(OC)c1C(=O)OCC` (mixture of isomers) the value was over 300 µM; for `O=CCCCCCCCc1cccc(O)c1C(=O)O`, over 250 µM; for `CCOC(=O)c1c(CCCCCCCCOC2CCCCO2)cccc1OC` (configuration not stated), over 250 µM. Same read-out and setting: under `CCCCCCCCCc1cccc(OC)c1C(=O)OCC` stands over 250 µM.

For `C=CC/C=C\C/C=C\CCCCCCCc1cccc(O)c1C(=O)O` [ANACARDIC ACID], the Ki was found to be 4 µM in assay [2], 6 µM in assay [3], 2 µM in assay [4] and 4 µM in assay [5]. Also, the IC50 in assay [1] worked out at 28 µM. The inhibition result in assay [6] is “Active”. Regarding `CCOC(=O)c1c(O)cccc1CCCCCCCCO`, the IC50 in assay [1] was over 250 µM.

As for `CCCCCCCCCCCCc1cccc(O)c1C(=O)OCC`, the IC50 in assay [1] amounted to 215 µM. For the compound `CCCCCCCCCc1cccc(O)c1C(=O)OCC`, the IC50 in assay [1] was over 250 µM. Same read-out and setting: for `CCOC(=O)c1c(O)cccc1CCCCCCCCCCO` the value was over 250 µM.
